The target of test [1] is T1, Nitric oxide synthase, inducible (Mus musculus) (UniProt P29477).
T1 sequence (whole entry): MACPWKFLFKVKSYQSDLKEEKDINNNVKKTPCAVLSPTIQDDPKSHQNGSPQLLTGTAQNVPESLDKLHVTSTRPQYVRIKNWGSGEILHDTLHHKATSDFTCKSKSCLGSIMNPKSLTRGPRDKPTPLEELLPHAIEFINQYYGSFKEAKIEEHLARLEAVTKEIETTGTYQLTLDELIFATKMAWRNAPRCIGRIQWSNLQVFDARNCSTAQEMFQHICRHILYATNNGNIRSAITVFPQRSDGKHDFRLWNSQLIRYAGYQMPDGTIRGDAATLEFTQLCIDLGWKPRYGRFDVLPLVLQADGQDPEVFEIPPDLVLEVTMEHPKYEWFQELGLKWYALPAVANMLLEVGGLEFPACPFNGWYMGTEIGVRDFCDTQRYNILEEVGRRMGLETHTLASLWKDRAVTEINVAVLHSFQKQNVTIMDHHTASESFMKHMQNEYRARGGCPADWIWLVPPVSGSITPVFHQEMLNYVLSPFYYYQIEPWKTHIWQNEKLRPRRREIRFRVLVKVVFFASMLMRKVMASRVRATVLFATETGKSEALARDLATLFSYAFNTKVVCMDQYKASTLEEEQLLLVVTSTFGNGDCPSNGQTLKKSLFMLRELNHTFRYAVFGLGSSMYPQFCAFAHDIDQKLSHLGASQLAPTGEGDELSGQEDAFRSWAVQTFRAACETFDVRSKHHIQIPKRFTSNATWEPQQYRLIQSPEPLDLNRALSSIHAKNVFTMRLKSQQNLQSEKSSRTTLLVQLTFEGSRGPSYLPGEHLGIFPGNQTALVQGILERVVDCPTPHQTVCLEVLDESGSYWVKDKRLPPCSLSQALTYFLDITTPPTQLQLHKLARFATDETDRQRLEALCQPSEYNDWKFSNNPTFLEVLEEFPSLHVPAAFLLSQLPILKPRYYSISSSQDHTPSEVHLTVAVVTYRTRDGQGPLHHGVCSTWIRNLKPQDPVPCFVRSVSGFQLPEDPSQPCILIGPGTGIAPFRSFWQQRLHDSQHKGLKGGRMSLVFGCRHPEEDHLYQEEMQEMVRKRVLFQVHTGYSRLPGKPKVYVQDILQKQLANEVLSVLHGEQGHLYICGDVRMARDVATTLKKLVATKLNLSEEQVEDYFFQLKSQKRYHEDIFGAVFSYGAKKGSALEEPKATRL
Kind of test: Evaluation as substrate of Inducible nitric oxide synthase by hemoglobin assay using NOHA as control. Type of test: functional. In outline:
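Initial NO-synthesis rate at 37 °C by spectrophotometric oxyhemoglobin assay. The cuvette held 0.5–1 unit enzyme in 50 mM HEPES pH 7.4 with 15 μM oxyhemoglobin, SOD, catalase, 200 μM NADPH, 4 μM FAD/FMN, 5 μM BH₄, 2–5 mM DTT, 0.5 mM substrate and 1 mM magnesium acetate. Methemoglobin formation was followed at 401 nm (ε 38 mM⁻¹ cm⁻¹). Rates are given as % of NOHA, mean ± SD, n≥3.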

In test [2] the target is Nitric oxide synthase 1 (Rattus norvegicus) (UniProt P29476). Nature of the test: Evaluation as substrate of Neuronal nitric oxide synthase by hemoglobin assay using NOHA as control. Put shortly:
(§1)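 Oxyhemoglobin-to-methemoglobin conversion was read at 401 nm (ε 38 mM⁻¹ cm⁻¹) at 37 °C to give initial NO rates. Conditions were 0.5–1 unit enzyme in 50 mM HEPES pH 7.4 with 15 μM oxyhemoglobin, SOD, catalase, 200 μM NADPH, 4 μM FAD/FMN, 5 μM BH₄, 2–5 mM DTT and 0.5 mM substrate, plus 1 mM CaCl₂ and 10 μg/mL CaM. Rates are reported relative to NOHA (100%), mean ± SD of ≥3 experiments.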

The target in test [3] is T2, Nitric oxide synthase 3 (Homo sapiens) (UniProt P29474).
T2 sequence (whole entry): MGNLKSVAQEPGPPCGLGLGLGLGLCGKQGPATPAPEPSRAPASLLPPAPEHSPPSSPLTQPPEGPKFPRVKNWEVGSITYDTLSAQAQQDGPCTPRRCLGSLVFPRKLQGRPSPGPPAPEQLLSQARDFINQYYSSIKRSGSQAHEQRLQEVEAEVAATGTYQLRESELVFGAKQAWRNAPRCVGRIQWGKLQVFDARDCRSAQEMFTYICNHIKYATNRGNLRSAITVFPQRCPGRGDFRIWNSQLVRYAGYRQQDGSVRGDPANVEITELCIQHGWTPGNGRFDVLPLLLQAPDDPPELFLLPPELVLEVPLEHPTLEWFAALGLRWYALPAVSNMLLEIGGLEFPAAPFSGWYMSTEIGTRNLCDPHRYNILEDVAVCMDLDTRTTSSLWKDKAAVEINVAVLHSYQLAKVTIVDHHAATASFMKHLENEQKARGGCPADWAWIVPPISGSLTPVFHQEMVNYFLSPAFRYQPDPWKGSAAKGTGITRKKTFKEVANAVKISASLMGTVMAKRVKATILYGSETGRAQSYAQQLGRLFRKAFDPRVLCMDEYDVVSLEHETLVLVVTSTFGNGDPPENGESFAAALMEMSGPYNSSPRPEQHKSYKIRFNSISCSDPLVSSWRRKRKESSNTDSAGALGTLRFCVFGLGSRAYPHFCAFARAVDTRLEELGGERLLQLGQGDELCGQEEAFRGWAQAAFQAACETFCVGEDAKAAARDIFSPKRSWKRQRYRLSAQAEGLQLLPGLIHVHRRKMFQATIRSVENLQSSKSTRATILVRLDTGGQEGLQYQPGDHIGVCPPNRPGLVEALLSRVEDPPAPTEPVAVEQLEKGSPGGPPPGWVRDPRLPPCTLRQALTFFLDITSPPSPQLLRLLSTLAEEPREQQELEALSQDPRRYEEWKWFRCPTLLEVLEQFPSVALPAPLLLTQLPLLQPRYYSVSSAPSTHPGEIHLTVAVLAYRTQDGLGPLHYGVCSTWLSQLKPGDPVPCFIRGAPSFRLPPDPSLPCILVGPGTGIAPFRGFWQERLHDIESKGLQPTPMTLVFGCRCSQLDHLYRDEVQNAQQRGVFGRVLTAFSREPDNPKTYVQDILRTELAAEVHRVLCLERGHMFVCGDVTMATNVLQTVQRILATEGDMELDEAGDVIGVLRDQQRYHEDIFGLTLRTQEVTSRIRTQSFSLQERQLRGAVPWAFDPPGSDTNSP
Kind of test: Evaluation as substrate of endothelial nitric oxide synthase by hemoglobin assay using NOHA as control. In outline:
as §1

These results are taken from ChEMBL document CHEMBL1145002, “Isoform-selective substrates of nitric oxide synthase” (J Med Chem, 2003).

Sequence of Nitric oxide synthase 1 (Rattus norvegicus) (P29476 whole entry): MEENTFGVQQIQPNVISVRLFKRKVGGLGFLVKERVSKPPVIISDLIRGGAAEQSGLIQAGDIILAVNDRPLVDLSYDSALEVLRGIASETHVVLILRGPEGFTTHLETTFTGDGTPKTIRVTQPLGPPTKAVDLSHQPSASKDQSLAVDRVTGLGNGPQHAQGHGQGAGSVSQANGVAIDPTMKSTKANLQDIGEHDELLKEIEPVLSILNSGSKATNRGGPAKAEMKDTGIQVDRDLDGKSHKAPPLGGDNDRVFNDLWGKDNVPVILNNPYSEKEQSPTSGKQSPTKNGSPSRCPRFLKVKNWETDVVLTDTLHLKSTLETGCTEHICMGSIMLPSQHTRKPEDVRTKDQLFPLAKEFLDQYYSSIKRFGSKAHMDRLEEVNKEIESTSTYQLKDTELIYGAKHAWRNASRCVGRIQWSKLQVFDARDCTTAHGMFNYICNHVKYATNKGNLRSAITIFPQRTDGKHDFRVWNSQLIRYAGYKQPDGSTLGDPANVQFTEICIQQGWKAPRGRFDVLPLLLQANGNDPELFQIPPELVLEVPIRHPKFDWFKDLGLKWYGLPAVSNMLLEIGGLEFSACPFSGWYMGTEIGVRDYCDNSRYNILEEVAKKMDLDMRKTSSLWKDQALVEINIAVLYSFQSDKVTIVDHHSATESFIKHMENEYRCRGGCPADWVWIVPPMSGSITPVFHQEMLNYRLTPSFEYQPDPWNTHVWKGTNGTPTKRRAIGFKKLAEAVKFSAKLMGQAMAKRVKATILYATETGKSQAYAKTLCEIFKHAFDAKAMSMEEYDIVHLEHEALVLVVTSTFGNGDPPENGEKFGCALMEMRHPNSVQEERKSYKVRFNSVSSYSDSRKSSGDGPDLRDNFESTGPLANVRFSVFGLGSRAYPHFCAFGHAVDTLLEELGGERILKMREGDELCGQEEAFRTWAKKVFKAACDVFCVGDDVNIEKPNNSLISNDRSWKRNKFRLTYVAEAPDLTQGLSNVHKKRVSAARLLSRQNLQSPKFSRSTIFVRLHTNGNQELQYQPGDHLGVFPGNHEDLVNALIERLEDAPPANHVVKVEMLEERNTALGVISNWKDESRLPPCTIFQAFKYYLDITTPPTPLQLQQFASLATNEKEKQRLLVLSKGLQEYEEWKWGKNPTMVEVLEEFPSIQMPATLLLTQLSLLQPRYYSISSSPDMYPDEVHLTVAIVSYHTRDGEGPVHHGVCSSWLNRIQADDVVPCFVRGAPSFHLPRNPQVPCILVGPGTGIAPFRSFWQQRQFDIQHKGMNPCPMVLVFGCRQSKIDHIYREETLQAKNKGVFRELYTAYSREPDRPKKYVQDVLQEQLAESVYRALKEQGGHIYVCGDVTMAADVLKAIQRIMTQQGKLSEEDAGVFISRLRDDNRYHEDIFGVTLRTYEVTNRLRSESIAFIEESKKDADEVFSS

With `N/C(=N/CC1CC1)NO`, the NO formation in test [1], in test [2] and in test [3] was less than 0.5% each time.
As to `C/C=C/C/N=C(/N)NO`, the NO formation was less than 0.5% in test [1], 5% in test [2] and less than 0.5% in test [3].
`CC1CC1CN=C(N)N` (stereo not drawn): the NO formation in test [1], in test [2] and in test [3] was less than 0.5% each time.
For the compound `C#CCC/N=C(/N)NO`, the results for the NO formation in test [1], in test [2] and in test [3] were 28%, 37% and less than 0.5%, respectively.
Regarding `CCCC/N=C(/N)NOC`, the NO formation in test [1], in test [2] and in test [3] was less than 0.5% each time.
As to `CCCCN=C(N)N`, the figures for the NO formation in test [1], in test [2] and in test [3] were 6%, less than 0.5% and less than 0.5%, respectively.
On to `N=C(N)NCC1CC1`, for which the NO formation in test [1], in test [2] and in test [3] was less than 0.5% each time.
For `CCCCN(C)C(=N)NO`, the NO formation in test [1], in test [2] and in test [3] was less than 0.5% in each case.
As to `CCCCN/C(N)=N/O`, the NO formation in test [1] was 42%; in test [2] it was 64%; in test [3] it was 20%.
The like results for `N/C(=N\O)N1CCCC1` were, in that order, less than 0.5%, less than 0.5% and less than 0.5%.
Regarding `C/C=C/CN=C(N)N`, the NO formation in test [1], in test [2] and in test [3] was less than 0.5% in each case.
For `N/C(=N\O)N1CCOCC1`, the NO formation in test [1], in test [2] and in test [3] was less than 0.5% in each case.
On to `CC(C)NC(=N)NO`, for which the NO formation was 15% in test [1], 70% in test [2] and 38% in test [3].
The like results for `N=C(N)NCCC[C@H](N)C(=O)O` were, in that order, 50%, 72% and 38%.
Turning to `N/C(=N/C1CC1)NO`, the NO formation was less than 0.5% in test [1], 70% in test [2] and 26% in test [3].
For `CCCC/N=C(/N)NOCc1ccccc1`, the NO formation in test [1], in test [2] and in test [3] was less than 0.5% throughout.
